OXTR potentiate: human OXTR potentiation | CHO-OTR cells, Fluo-8 calcium fluorescence, potentiator mode; 0% = oxytocin EC15, 100% = EC100 | activation, % at 3 µM | 320,000 compounds, 0.061% hits | AID 2445;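 active means activation above that plate's cutoff, the mean activation of tested compounds plus 3 SD, cut at about 6.6% in these data, passing the limit was not always enough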
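assay system = CHO-OTR cells, human receptor | schedule = compound 6 min at room temperature before oxytocin, 100 s read | detection = Fluo-8 intracellular calcium fluorescence, ex 470-495, em 515-575 nm | evaluation = normalized max/min fluorescence ratio, % activation | control set = EC15 oxytocin alone as 0%, 75 nM oxytocin (EC100) as 100%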
V1R ag counter: counter-screen for oxytocin receptor agonists: human V1a receptor agonists. P37288. CHO-V1R cells, Fluo-8 calcium fluorescence, agonist mode; 0% DMSO, 100% 3 nM vasopressin. activation, % at 3 µM. 320,000 compounds, 0.25% hits;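 active means activation above the mean activation of all tested compounds plus 3 SD, per screening run, cut at about 20% in these data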;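 further: signal is peak over basal fluorescence ratio across a 100 second FLIPR read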
Target sequence (P37288 whole entry, looked up): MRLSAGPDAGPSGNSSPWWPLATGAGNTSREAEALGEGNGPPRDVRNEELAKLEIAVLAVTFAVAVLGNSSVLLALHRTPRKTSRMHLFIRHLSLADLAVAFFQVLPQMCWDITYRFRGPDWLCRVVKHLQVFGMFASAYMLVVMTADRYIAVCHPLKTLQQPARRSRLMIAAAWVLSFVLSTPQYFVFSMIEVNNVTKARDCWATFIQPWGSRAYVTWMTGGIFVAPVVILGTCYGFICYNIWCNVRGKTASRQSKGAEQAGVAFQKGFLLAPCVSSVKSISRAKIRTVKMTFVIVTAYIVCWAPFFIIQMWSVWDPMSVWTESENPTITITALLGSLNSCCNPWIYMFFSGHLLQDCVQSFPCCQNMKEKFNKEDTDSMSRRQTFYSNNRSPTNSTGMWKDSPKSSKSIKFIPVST
TAAR1 ag: human TAAR1 agonism; activation, % at 3 µM; 360,000 compounds, 0.99% hits; AID 624467; Q96RJ0; CHO RD-HGA16 TAAR1, Fluo-8 calcium fluorescence; vehicle wells 0%, saturating PEA agonist 100%;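 active means activation above the mean activation of all test compounds in the run plus 3 SD, cut at about 38% in these data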
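Test system: RD-HGA16 (CHO) cells co-expressing Gα16 and hTAAR1; dosing: one-point dosing at 3 µM (nominal); timing: 17-24 h seeding, 75 min 37 °C dye, 30 min RT; signal: kinetic Fluo-8 calcium fluorescence; read-out basis: % activation relative to PEA EC100 response; controls: DMSO and PEA EC100; replicates: n 1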
OXTR agonist: agonists of human oxytocin receptor | CHO-OTR cells, Fluo-8 calcium fluorescence; normalized: DMSO 0%, oxytocin 100% | AID 2435 | 320,000 compounds, 0.32% hits | activation, % at 3 µM | P30559;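 active means activation above the mean of all tested compounds plus 3 SD, cutoff set per screening run, cut at about 20% in these data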;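 further: peak over basal fluorescence ratio from a 100 s FLIPR kinetic read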
TAAR1 antag: human TAAR1 antagonism. CHO RD-HGA16 TAAR1, Fluo-8 calcium fluorescence, antagonist. inhibition, % at 3 µM. Q96RJ0. 360,000 compounds, 1.5% hits. AID 624466;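 active means inhibition above a per-plate cutoff, the mean inhibition of test compounds on that plate plus 3 SD, cut at about 49% in these data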
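test system = CHO RD-HGA16 cells bearing hTAAR1 | replication = singlicate | controls = DMSO-only wells and EC80 β-PEA-stimulated wells | reagent = EC80 β-phenethylamine stimulus | read-out basis = percent inhibition of PEA-evoked calcium signal, max/basal emission ratio | schedule = seeding 17-24 h prior, 75-min 37 °C, 30-min RT dye loading | signal = kinetic Fluo-8 calcium fluorescence measurement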
V1R ag confirm: confirmation of human vasopressin V1a receptor agonists. activation, % at 3 µM. 180 compounds, 20% hits. shares compounds with V1R ag counter. CHO-V1R cells, Fluo-8 calcium fluorescence, agonist. AID 434964;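 active means average activation exceeds primary screen hit cutoff, cut at about 21% in these data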;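 further: peak over basal fluorescence ratio during a 100 s FLIPR read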
OXTR counter: activates oxytocin receptor in V1a agonist counter-screen. shares compounds with V1R ag counter. CHO-OTR cells, Fluo-8 calcium fluorescence. activation, % at 3 µM. 180 compounds, 10% hits. AID 434969;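 active means mean activation over three repeats above the cutoff from the earlier oxytocin receptor agonist screen, cut at about 20% in these data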;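 further: peak over minimum fluorescence ratio within a 100 second FLIPR read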
Hits are given with their value; 0 = inactive; - = no result shown; ! = repeats disagree. Shown are actives, neighbours in structure and some others; about 2.3% of the full set was active somewhere.

SMILES	OXTR potentiate	V1R ag counter	TAAR1 ag	OXTR agonist	TAAR1 antag	V1R ag confirm	OXTR counter
COC(=O)c1cc(CNC(=O)c2ccc(S(=O)(=O)N(C)c3ccccc3)cc2)ccc1OC	0	23.6	0	0	0	0	0
C#CCOCCOCCOCCNc1nc(N2CCN(C(=O)CCCCCCCCCCNC(=O)[C@H](CCCCN)n3cc(CCCC(=O)O)nn3)CC2)nc(N2CCN(C(=O)CCCCCCCCCCNC(=O)[C@@H]([C@H](C)O)n3cc(C)nn3)CC2)n1	0	20.9	-	0	-	0	0
Oc1ccc(Cl)cc1C=Nc1ccc2c3c(cccc13)CC2	0	50.9	0	0	0	0	0
Cc1ccc(OCc2cc(C(=O)NCc3ccc(OC(F)(F)F)cc3)no2)cn1	0	28.0	40.9	0	0	0	21.4
CCc1ccc(N=Nc2ccc(O)c3[nH]cnc23)cc1	0	23.0	0	0	0	25.6	0
O=C(N/N=C/c1sc(=O)[nH]c1-[n+]1ccc2ccccc2c1)c1ccccc1[O-]	0	27.5	0	0	0	0	0
CCc1ccc(NC(=O)CS(=O)CC(=O)Nc2ccc(-n3cnnn3)c(C)c2)cc1 (stereo not drawn)	0	0	0	0	0	-	-
Cc1ccc(NC(=O)CN2C(=O)N/C(=C/c3ccc(N4CCOCC4)cc3)C2=O)cc1	0	0	0	0	0	-	-
O=C(COc1ccc(F)cc1)N(Cc1ccco1)C1CCS(=O)(=O)C1 (stereo not drawn)	0	0	0	0	0	-	-
Cc1ccc(C(=O)N2CCN(c3ccc(NC(=O)c4ccc5c(c4)OCCO5)cc3)CC2)cc1	0	0	0	0	0	-	-
COc1ccc(/C=C2/C(=O)C(C)(C(C)C)CCC2C)cc1 (stereo not drawn)	0	20.3	0	0	0	0	0
Cc1cccc(OCC(=O)NNC(=O)C2CCCCC2C(=O)O)c1 (stereo not drawn)	0	0	0	0	0	-	-
CCSc1nc(O)cc(=O)n1CC	0	25.1	0	0	0	0	0
CCOC(=O)Nc1ccc(C(=O)c2ccncc2)cc1	0	20.3	0	0	0	0	0
COC(=O)[C@]12C[C@H](CC(=O)N3CCOCC3)C(=O)N(Cc3ccc4c(c3)OCO4)C1=C[C@H](C(C)(C)C)O[C@@H]2C	-	-	0	-	0	-	-
Cc1ccc(C)c(C(C)NC(=S)NCc2ccc(F)cc2)c1 (stereo not drawn)	0	23.7	0	0	0	0	0
COCCn1c(=O)sc2ccccc2c1=O	0	0	0	0	0	-	-
CCn1c(=O)c(C(=O)NNC(=O)c2ccccc2Br)c(O)c2ccccc21	0	47.5	45.5	0	0	0	0
COc1cc(OC)c(OC)cc1/C=C1\Oc2cc(OS(C)(=O)=O)ccc2C1=O	0	21.2	0	0	0	0	0
Cc1ccc(-n2nnc3c(SCC(=O)NCc4ccco4)ncnc32)cc1	0	0	0	0	0	-	-
C#CCOCCOCCOCCNc1nc(N2CCN(C(=O)CCCCCCCCCCNC(=O)[C@@H](CCC(=O)O)n3cc(CCCCCN)nn3)CC2)nc(N2CCN(C(=O)CCCCCCCCCCNC(=O)[C@H](CCCCN)n3cc(C[C@@H](C)CC)nn3)CC2)n1	0	44.8	-	0	-	43.6	0
c1ccc(-c2cn(C[C@H]3CC[C@@H]([C@@H]4CC[C@H](Cn5cc(-c6ccccc6)nn5)O4)O3)nn2)cc1	0	0	0	0	0	-	-
COc1ccc(-c2ccc(C3C(C#N)=C(N)Oc4n[nH]c(C)c43)o2)cc1 (stereo not drawn)	0	23.8	0	0	0	0	0
OC(COc1ccc(F)cc1Cl)CN1CCC(Cc2ccccc2)CC1 (stereo not drawn)	0	22.1	0	0	0	0	0
CCOC(=O)c1c(NC(=O)CC)sc2c1CCN(Cc1ccccc1)C2	0	21.6	0	0	0	0	0
SMILES	OXTR potentiate	V1R ag counter	TAAR1 ag	OXTR agonist	TAAR1 antag	V1R ag confirm	OXTR counter
O=C(COc1ccccc1[N+](=O)[O-])N/N=C/c1ccc(O)c([N+](=O)[O-])c1	0	67.2	0	0	0	0	0
COc1ccc(C(=O)O)cc1S(=O)(=O)N(CCc1ccccc1)Cc1ccccc1	0	25.1	0	0	0	0	0
C#CCOCCOCCOCCNc1nc(N2CCN(C(=O)CCCCCCCCCCNC(=O)Cn3cc(CCCCCN)nn3)CC2)nc(N2CCN(C(=O)CCCCCCCCCCNC(=O)Cn3cc(C[C@@H](C)O)nn3)CC2)n1	0	26.9	-	0	-	0	0
O=C(C1=NOC2(C1)C(=O)Nc1ccccc12)N1CCCC1 (stereo not drawn)	-	-	0	-	0	-	-
O=C(Cc1c(F)cccc1Cl)Nc1nc2ccccc2s1	0	21.9	0	0	0	0	0
COc1ccccc1N1C(=O)c2cccc3c(N(C)CCO)ccc(c23)C1=O	0	31.4	0	0	0	0	0
O=C1c2ccccc2-c2onc3ccc(N4CCCC4)c1c23	-	-	0	-	0	-	-
CCOC(=O)c1cccc(NC(=O)c2c(NCc3ccccc3)[nH]c(=O)[nH]c2=O)c1	0	0	0	0	0	-	-
Cc1nnc(-c2ccccc2)c(=O)n1/N=C/c1c(O)ccc2ccccc12	0	25.0	0	0	0	23.8	21.6
O=C(N/N=C/c1c(Cl)[nH]c2ccccc12)c1ccc2c(c1)OCCO2	0	0	0	0	0	-	-
COc1ccc(COc2ncnc3ccc(Br)cc23)cc1F	0	0	0	0	0	-	-
COc1ccccc1CNCC(=O)Nc1ccc(N(C)C)cc1	0	0	0	0	0	-	-
Cc1onc(C(=O)Nc2c(C)n(C)n(-c3ccccc3)c2=O)c1[N+](=O)[O-]	0	0	0	0	0	-	-
Cc1ccc(-c2c(C(=O)N/N=C/c3ccc4c(c3)OCO4)nnn2-c2nonc2N)cc1	0	0	0	0	0	-	-
Cc1ccc(F)cc1NC(=O)CN1CCN(Cc2ccccc2)CC1	0	0	0	0	0	-	-
CCOC(=O)c1[nH]c(CN2CCN(c3ccc(OC)cc3)CC2)c(C(=O)OCC)c1C	0	23.7	50.8	0	0	0	21.8
